Measurements from ChEMBL document CHEMBL1240500, “Peptidyl alpha-ketoamides with nucleobases, methylpiperazine, and dimethylaminoalkyl substituents as calpain inhibitors” (J Med Chem, 2010).

Experiments:
[1] = biological target: T1, Calpain-1 catalytic subunit (Sus scrofa, UniProt P35750); assay: Inhibition of porcine erythrocyte calpain 1
T1 sequence (P35750 whole entry): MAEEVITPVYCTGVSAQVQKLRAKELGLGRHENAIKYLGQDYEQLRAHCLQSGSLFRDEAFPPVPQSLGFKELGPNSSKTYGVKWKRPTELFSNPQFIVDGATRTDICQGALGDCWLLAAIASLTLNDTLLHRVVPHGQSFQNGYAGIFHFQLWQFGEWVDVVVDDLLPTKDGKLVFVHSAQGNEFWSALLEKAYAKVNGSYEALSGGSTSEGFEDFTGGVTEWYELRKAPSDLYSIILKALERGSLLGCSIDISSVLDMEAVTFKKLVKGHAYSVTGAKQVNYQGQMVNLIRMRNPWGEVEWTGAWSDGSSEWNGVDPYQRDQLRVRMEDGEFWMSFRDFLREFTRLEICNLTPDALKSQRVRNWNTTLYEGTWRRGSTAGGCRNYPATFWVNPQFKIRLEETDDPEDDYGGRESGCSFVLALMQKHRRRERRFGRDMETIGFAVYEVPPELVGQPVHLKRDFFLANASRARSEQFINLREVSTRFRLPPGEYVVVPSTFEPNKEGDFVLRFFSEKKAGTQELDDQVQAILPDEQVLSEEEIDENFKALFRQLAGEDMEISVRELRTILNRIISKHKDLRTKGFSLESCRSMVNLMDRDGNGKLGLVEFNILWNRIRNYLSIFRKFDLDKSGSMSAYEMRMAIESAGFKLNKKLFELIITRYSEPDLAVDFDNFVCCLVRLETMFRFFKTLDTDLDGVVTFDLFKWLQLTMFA

Cathepsin B = Cathepsin B (Homo sapiens, UniProt P07858); assay: Inhibition of human liver cathepsin B
Outline: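 Human liver cathepsin B was DTT-activated (final 0.4 µM) in 0.1 M NaHPO4 pH 6.0 with 1.25 mM EDTA, 0.01% Brij and <5% DMSO. Cbz-Arg-Arg-AMC was used at 0.5, 0.2 and 0.1 µM, with ≥5 inhibitor concentrations. AMC fluorescence was read at ex 360/em 465 nm. Ki was taken from Dixon plots of 1/v versus [I].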

[2] = biological target: T2, Calpain-2 catalytic subunit (Sus scrofa, UniProt P43367); assay: Inhibition of porcine kidney calpain 2
T2 sequence (P43367 whole entry): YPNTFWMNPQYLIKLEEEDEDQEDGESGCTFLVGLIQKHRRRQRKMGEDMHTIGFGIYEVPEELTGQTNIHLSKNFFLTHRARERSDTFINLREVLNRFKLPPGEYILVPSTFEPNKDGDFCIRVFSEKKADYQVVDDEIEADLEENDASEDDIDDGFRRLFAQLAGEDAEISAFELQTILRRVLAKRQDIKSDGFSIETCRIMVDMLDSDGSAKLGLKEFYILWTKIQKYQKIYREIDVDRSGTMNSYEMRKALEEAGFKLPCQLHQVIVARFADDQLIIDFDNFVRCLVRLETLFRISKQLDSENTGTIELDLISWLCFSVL

[3] = biological target: T3, Calpain-1 catalytic subunit (Sus scrofa) (UniProt P35750); assay: Ratio of compound Ki to AK295 Ki for porcine erythrocyte calpain 1
T3 sequence (whole entry): T1 sequence (P35750 whole entry)

[4] = Drug level in C57BL/6 mouse brain at 24 mg/kg, sc after 8 hrs by HPLC analysis; assay type: ADME, organism-based; parameters: dose 24 mg/kg, route subcutaneous; conditions: read-out: Drug uptake
Outline: (§1)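 7-week-old female C57BL/6 mice (N = 3 per time point) got 24 mg/kg subcutaneously, were perfused with buffered saline at 37 °C, and were killed at 1, 2, 4 or 8 h. Brain was homogenized 5% w/v in water with internal standard spiked in. LC-MS/MS used ESI+ MRM and a Symmetry Shield C18 column. Quantitation was by peak-area ratio against plasma calibration standards.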

[5] = Drug level in C57BL/6 mouse brain at 24 mg/kg, sc after 2 hrs by HPLC analysis; assay type: ADME, organism-based; parameters: dose 24 mg/kg, route subcutaneous; conditions: read-out: Drug uptake; outline: as §1
[6] = Drug level in C57BL/6 mouse kidney at 24 mg/kg, iv after 1 hr by HPLC analysis; assay type: ADME, organism-based; parameters: dose 24 mg/kg, route intravenous; conditions: read-out: Drug uptake
Outline: (§2)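 7-week-old female C57BL/6 mice got 24 mg/kg subcutaneously (N = 2) or intravenously (N = 3). They were perfused with buffered saline at 37 °C and killed at 1 h. Tissues were homogenized 5% w/v in water with internal standard. LC-MS/MS used ESI+ MRM and a Zorbax Extend C18 column. Concentration came from the analyte/internal-standard area ratio against calibration standards made in undosed control tissue (0.10–1.00 µM). Errors came from repeat injections.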

[7] = Drug level in C57BL/6 mouse heart at 24 mg/kg, sc after 1 hr by HPLC analysis; assay type: ADME, organism-based; parameters: dose 24 mg/kg, route subcutaneous; conditions: read-out: Drug uptake; outline: as §2
[8] = Drug level in C57BL/6 mouse spleen at 24 mg/kg, sc after 1 hr by HPLC analysis; assay type: ADME, organism-based; parameters: dose 24 mg/kg, route subcutaneous; conditions: read-out: Drug uptake; outline: as §2
[9] = Drug level in C57BL/6 mouse spleen at 24 mg/kg, iv after 1 hr by HPLC analysis; assay type: ADME, organism-based; parameters: dose 24 mg/kg, route intravenous; conditions: read-out: Drug uptake; outline: as §2
[10] = Drug level in C57BL/6 mouse peripheral nerve at 24 mg/kg, iv after 1 hr by HPLC analysis; assay type: ADME, organism-based; parameters: dose 24 mg/kg, route intravenous; conditions: read-out: Drug uptake; outline: as §2
[11] = Drug level in C57BL/6 mouse serum at 24 mg/kg, sc after 1 hr by HPLC analysis; assay type: ADME, organism-based; parameters: dose 24 mg/kg, route subcutaneous; conditions: read-out: Drug uptake; outline: as §2
[12] = Drug level in C57BL/6 mouse heart at 24 mg/kg, iv after 1 hr by HPLC analysis; assay type: ADME, organism-based; parameters: dose 24 mg/kg, route intravenous; conditions: read-out: Drug uptake; outline: as §2
[13] = Drug level in C57BL/6 mouse liver at 24 mg/kg, iv after 1 hr by HPLC analysis; assay type: ADME, organism-based; parameters: dose 24 mg/kg, route intravenous; conditions: read-out: Drug uptake; outline: as §2
[14] = Drug level in C57BL/6 mouse kidney at 24 mg/kg, sc after 1 hr by HPLC analysis; assay type: ADME, organism-based; parameters: dose 24 mg/kg, route subcutaneous; conditions: read-out: Drug uptake; outline: as §2
[15] = Drug level in C57BL/6 mouse liver at 24 mg/kg, sc after 1 hr by HPLC analysis; assay type: ADME, organism-based; parameters: dose 24 mg/kg, route subcutaneous; conditions: read-out: Drug uptake; outline: as §2

SMILES | Ki [1] | Ki (Cathepsin B) | Ki [2] | Ratio [3] | further results
CC(C)C[C@H](NC(=O)OCc1ccccc1)C(=O)NC(Cc1ccccc1)C(=O)C(=O)NCCCN1CCN(C)CC1 (some centres undefined) | 1370 nM | 111000 nM | 6360 nM | – | –
CC(C)C[C@H](NC(=O)OCc1ccccc1)C(=O)NC(Cc1ccccc1)C(=O)C(=O)NCCN(C)C (some centres undefined) | 711 nM | 475000 nM | 3520 nM | – | –
COc1nc(N)c2ncn(CCCNC(=O)C(=O)C(Cc3ccccc3)NC(=O)[C@H](CC(C)C)NC(=O)OCc3ccccc3)c2n1 (some centres undefined) | 41 nM | 2340 nM | 209 nM | 3 | –
CCC(NC(=O)[C@H](CC(C)C)NC(=O)OCc1ccccc1)C(=O)C(=O)NCCCn1cnc2c(N)nc(OC)nc21 (some centres undefined) | 23 nM | 880 nM | 77 nM | 3 | –
CC(C)C[C@H](NC(=O)OCc1ccccc1)C(=O)NC(Cc1ccccc1)C(=O)C(=O)NCCCN(C)C (some centres undefined) | 226 nM | 75500 nM | 844 nM | – | –
CCC(NC(=O)[C@H](CC(C)C)NC(=O)OCc1ccccc1)C(=O)C(=O)NCCCN1CCOCC1 (some centres undefined) | 150 nM | 6900 nM | 41 nM | – | concentration at 1 h [6]: 1820 ng/g; concentration at 1 h [7]: 541 ng/g; concentration at 1 h [8]: 1380 ng/g; concentration at 1 h [9]: 1320 ng/g; concentration at 1 h [10]: 333 ng/g; concentration at 1 h [11]: 895 ng/g; concentration at 1 h [12]: 561 ng/g; concentration at 1 h [13]: 943 ng/g; concentration at 1 h [14]: 936 ng/g; concentration at 1 h [15]: 1550 ng/g

More lines, main results first:

Ki [1] | Ki (Cathepsin B) | Ki [2] | SMILES | Ratio [3] | further results
480 nM | 440 nM | 438 nM | CC(C)C[C@H](NC(=O)OCc1ccccc1)C(=O)NC(Cc1ccccc1)C(=O)C(=O)NCCCn1ccc(N)nc1=O (some centres undefined) | – | –
53 nM | 800 nM | 70 nM | CCC(NC(=O)[C@H](CC(C)C)NC(=O)OCc1ccccc1)C(=O)C(=O)NCCCn1cnc2c(N)ncnc21 (some centres undefined) | 3 | concentration at 8 h [4]: 1170 ng/g
640 nM | 1420 nM | 286 nM | CCC(NC(=O)[C@H](CC(C)C)NC(=O)OCc1ccccc1)C(=O)C(=O)NCCCN1CCN(C)CC1 (some centres undefined) | – | concentration at 2 h [5]: 1140 ng/g
55 nM | 1750 nM | 68 nM | CC(C)C[C@H](NC(=O)OCc1ccccc1)C(=O)NC(Cc1ccccc1)C(=O)C(=O)NCCCn1cnc2c(N)ncnc21 (some centres undefined) | 3 | –
165 nM | 750 nM | 1140 nM | CCC(NC(=O)[C@H](CC(C)C)NC(=O)OCc1ccccc1)C(=O)C(=O)NCCCn1ccc(N)nc1=O (some centres undefined) | – | –
